# An excerpt weighted towards active compounds, which were near 6.4% of everything screened.
# H69AR inhibit – growth inhibitors of human H69AR lung tumor cells; H69AR lung tumor viability, ATP luminescence, 72 h; hits give low values; viability, % at 10 µM; hit rate 6% among 85,000; AID 598;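 active means viability at or below 40%; inactive means viability above 40%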;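 further: multidrug resistant small cell line overexpressing MRP-1 efflux transporter; 100% = mean luminescence of untreated control wells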
# Fibroblast inh – blocks proliferation of human lung fibroblasts. AID 719. hit rate 1.1% among 85,000. viability, % at 10 µM. LL 47 human lung fibroblast viability, ATP luminescence; hits give low values;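 active means viability at or below 50% in the single dose screen; inactive means viability above 50%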;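 further: compound exposure lasted 72 h before the ATP readout; 100% = median luminescence of untreated cell-only wells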
#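 Material: human lung fibroblast line LL 47, low passage; Evaluation: viability percentage against median untreated-cell control; Buffer or medium: 15% FBS in IMEM; Incubation: 72 h compound exposure at 37 °C after overnight plating; Dosing: 0.1% DMSO in all compound wells; Measured by: CellTiter-Glo luminescence.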
# Jurkat viability – cytotoxicity toward Jurkat cells | Jurkat E6.1 viability, ATP luminescence, 48 h | inhibition, % at 4 µM | hit rate 1.2% among 56,000 | AID 463;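 active means inhibition above the mean inhibition of all tested compounds plus 3 SD, cut at about 28% in these data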
# tolC growth inh – E. coli tolC mutant growth inhibition; E. coli BW25113 tolC mutant growth, OD615; growth inhibition, % at 10 µM (by protocol); hit rate 2.2% among 65,000;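 active means growth inhibition at or above a cutoff equal to the mean over every tested compound plus 3 SD, cut at about 60% in these data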;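 further: growth measured after 20 h incubation at 37 °C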
#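 Signal: optical density read at 615 nm; Assay system: E. coli ΔtolC::kan strain BW25113; Times: 20 h incubation with compound, 37 °C; Dosing: 10 µM final, single dose.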
# HUVEC inhibit – inhibitors of human endothelial cell proliferation. viability, % at 10 µM (by protocol). hit rate 1.1% among 86,000. HUVEC proliferation, CellTiter-Glo luminescence, 72 h; hits give low values;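 active means viability at or below 30%; inactive means viability above 30%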;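 further: 100% = median luminescence of DMSO-only cell control wells on each plate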
# Ecoli WT expand – E. coli BW25113 growth inhibition, expanded screen | growth inhibition, % at 100 µM | hit rate 0.15% among 98,000 | AID 710 | OD600 absorbance;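 active means growth inhibition above about 50% at one test dose, limit read from the data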;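 further: growth measured after 20 h incubation at 37 °C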
# * marks the source's active call; other numbers are inactive results; . = not tested or not shown.
SMILES,H69AR inhibit,Fibroblast inh,Jurkat viability,tolC growth inh,HUVEC inhibit,Ecoli WT expand
OCCN1CCN(CCCN2c3ccccc3Sc3ccc(Cl)cc32)CC1,1.5*,28*,.,11,1.8*,.
Cc1ccc(-c2noc(CCC(=O)N3CCCc4ccccc43)n2)cc1,42,101,0,92*,91,3
Cc1ccccc1NC(=O)CSc1nnc(-c2ccccc2)n1-c1ccccc1,106,98,.,.,94,-11
Cc1cc(C)c2nc(-c3ccccn3)cc(C(=O)Nc3cc(C)on3)c2c1,34*,81,-4,-6,50,-3
COC(=O)c1c(NC(=O)CSc2nnc(CNc3ccc(Cl)cc3)o2)sc(C)c1C,93,98,.,.,77,1
CCC(Sc1nc(-c2ccccc2)cc(=O)[nH]1)C(=O)O (centres undefined),97,100,2,-1,105,-8
N#Cc1c(NCCN)nc(-c2ccccc2)c2c1CCCC2,6.0*,66,.,.,89,46
Cc1occc1C(=O)NCCCCNC(=O)c1ccoc1C,95,105,-2,-21,102,7
CC(NC(=O)CSc1nc2ccccc2c(=O)[nH]1)c1ccccc1 (centres undefined),86,94,-5,1,79,-8
CC(=O)N1CCN(c2nc(-c3ccco3)c3c(c2C#N)CC(C)(C)SC3)CC1,.,.,.,.,.,-2
O=C(c1ccco1)N1CCN(c2c(-c3ccccc3)c3cc(Cl)ccc3[nH]c2=O)CC1,101,92,1,70*,63,-7
COc1ccc(C2CC(c3ccc(Cl)c(Cl)c3)Nc3nc(N)nn32)cc1 (centres undefined),34*,94,3,26,84,-6
N#Cc1c(NC(=O)c2ccccc2)sc2c1CCC2,21*,84,.,.,55,-17
Cc1ccc(NC(=O)CSC2=C(C#N)C(c3ccco3)C3=C(CC(C)(C)CC3=O)N2)cc1 (centres undefined),80,103,-8,69*,101,-13
Cc1ccc(C(=O)CCNc2ccc(Br)cc2)o1,91,97,0,4,82,4
BrC(/C=N/Nc1nc(N2CCOCC2)nc(N2CCOCC2)n1)=C/c1ccccc1,.,.,.,.,.,-4
Cc1cccc(NC(=O)c2cc3ccccc3o2)c1,70,91,9,16,86,11
COc1ccc(C(=O)Oc2c(CN3CCOCC3)cc(Cl)c3cccnc23)cc1,2.4*,47*,16,26,82,7
COc1ccccc1Nc1nc(N)nc(-c2cc3ccccc3o2)n1,10*,104,2,-3,94,0
CC(=O)Nc1nnc(-c2ccc3c(c2)CCCC3)o1,76,95,0,2,100,4
N#CC1=C(N)NC(SCc2ccc(Br)cc2)=C(C#N)C12CCCCC2,59,87,.,.,57,.
Cc1ccccc1S(=O)(=O)Cc1ccc(C(=O)N2CCN(c3cccc(C)c3C)CC2)o1,.,.,93*,69*,.,-16
COc1cc2c(cc1OC)CN(C(=O)c1cc3ccccc3oc1=O)CC2,24*,.,60*,-19,64,-5
CCCC1(c2ccccc2)NC(=O)N(CC(=O)Nc2sc(-c3ccccc3)cc2C(=O)OCC)C1=O (centres undefined),34*,22*,.,.,22*,-14
Cc1ccc2[nH]c3c(N4CCCCCC4)ncnc3c2c1,41,78,.,2,32*,-6
SMILES,H69AR inhibit,Fibroblast inh,Jurkat viability,tolC growth inh,HUVEC inhibit,Ecoli WT expand
O=C(Nc1sc2c(c1C(=O)O)CCC2)c1ccco1,.,.,.,.,.,-11
CCCC(O)(c1ccc(Cl)cc1)C(CN1CCOCC1)c1ccccc1 (centres undefined),40*,96,.,.,106,1
Cc1ccc(NC(=O)C(C)Sc2nnc(-c3cccnc3)o2)cc1 (centres undefined),103,125,-2,-23,113,-5
CCOC(=O)N1CCc2c(sc3c2C(=O)NC(c2ccccc2)N3)C1 (centres undefined),32*,61,-2,21,56,0
CCCCn1c(SCC(=O)Nc2ccccc2C(F)(F)F)nc2ccsc2c1=O,92,97,.,.,102,-3
O=C(CN1CCN(Cc2cccc(Cl)c2)C1=O)NCC1CCCO1 (centres undefined),107,103,.,.,86,-6
CCOC(=O)c1c(NC(=O)CSc2nnc(-c3cccc(C)c3)n2CC)sc(C(C)=O)c1C,.,.,.,.,.,-4
Cc1onc(-c2ccccc2Cl)c1C(=O)N1CCN(C/C=C/c2ccccc2)CC1,97,86,12,2,91,3
CCOC(=O)c1cnn(-c2sc(C(=O)OCC)c(C)c2C(=O)OCC)c1N,24*,101,2,30,59,.
O=C(Nc1ccc(Cl)cc1)Nc1ccc2c(c1)N1CCN=C1S2,35*,102,10,52,62,30
COc1ccc(Nc2nc(N)nc(CN3CCC(Cc4ccccc4)CC3)n2)cc1,102,65,9,28,36,14
O=C(NCC(c1cccs1)N1CCOCC1)c1cc2ccccc2o1 (centres undefined),90,100,.,17,105,4
CC(C)Cn1c(SCC(=O)N2CCN(S(=O)(=O)c3ccccc3)CC2)nc2ccccc21,31*,95,11,17,82,0
O=C(CN1C(=O)CCC1=O)Nc1nc(-c2nc3ccccc3s2)cs1,77,94,-4,10,85,-10
Cc1ccc(S(=O)(=O)/N=C(\Sc2ccccc2)c2ccccc2)cc1,41,60,.,.,35,-4
O=C(C1CCN(S(=O)(=O)c2cccc3cccnc23)CC1)N1CCN(c2ccc(Cl)cc2)CC1,61,90,38*,27,91,-13
N#Cc1c(N2CCN(C(=O)c3ccccc3Cl)CC2)nc(-c2ccccc2)c2c1CCCC2,.,.,.,.,.,-11
Cc1cc(C)n(-c2nc(N(c3ccccc3)c3ccccc3)nc(-n3nc(C)cc3C)n2)n1,12*,38*,.,.,37,.
Cc1cccc(C(=O)Nc2sc3c(c2C#N)CCCCC3)c1,58,99,.,.,71,.
CCN1CCN(c2cc3c(cc2F)c(=O)c(C(=O)O)cn3C2CC2)CC1,91,102,.,5,103,.
c1ccc(CC2CCN(C3=Nc4cccc5cccc3c45)CC2)cc1,26*,77,.,.,7.2*,0
O=S(=O)(c1ccc(Cl)cc1)N1CCC(n2cnc3cc(C(F)(F)F)ccc32)CC1,35*,103,.,.,94,.
N#C/C(=C\c1ccco1)Sc1nc2ccccc2s1,105,95,0,96*,77,-14
